# Data reported in ChEMBL document CHEMBL2146441, “2,6-Disubstituted imidazo[2,1-b][1,3,4]thiadiazoles: search for anticancer agents” (2012).
# Experiments:
# Type in all cases: functional
# CAKI-1 = assay: Cytotoxicity against human Caki1 cells assessed as cell growth at 10^-4 M after 48 hrs by SRB assay; details: CAKI-1, 48 h, read-out: Activity
# How it was run: (§1)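 NCI-60 screen: lines kept in RPMI 1640 with 5% FBS, seeded at 5000–40,000 cells/well by doubling time, preincubated 24 h at 37 °C in 5% CO2. Time-zero plates TCA-fixed at drug addition. DMSO stocks diluted in medium, 48 h exposure. Fixation in cold TCA (final 10% adherent, 16% suspension), 0.4% SRB stain, solubilised in 10 mM Tris base, A515. Percent growth computed against control and time-zero.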
# HCT-15 = assay: Cytotoxicity against human HCT15 cells assessed as cell growth at 10^-6 M after 48 hrs by SRB assay; details: HCT-15, 48 h, read-out: Activity
# How it was run: (§2)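 NCI-60 five-dose screen. Cells were grown in RPMI 1640 with 5% FBS and seeded at 5000–40,000 cells/well according to doubling time. They were pre-incubated 24 h at 37 °C in 5% CO₂, and time-zero (Tz) plates were TCA-fixed at drug addition. Five 10-fold dilutions of DMSO stock were applied for 48 h. Read-out was SRB staining, 515 nm absorbance, with percent growth calculated versus Tz and untreated control.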
# SK-OV-3 = assay: Growth inhibition of human SKOV3 cells after 48 hrs by SRB assay; details: SK-OV-3, 48 h; for CC50: read-out: LC50 (the source's name)
# How it was run: (§3)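 Adherent NCI-60 lines grown in RPMI 1640 with 5% FBS, seeded at 5000–40,000 cells/well, and preincubated 24 h at 37 °C, 5% CO2. Compound, stocked in DMSO, given either once at 10^-5 M or at five 10-fold dilutions for 48 h. Cells fixed with cold TCA (final 10%), stained with 0.4% SRB, and read at 515 nm. GI50 taken as 50% reduction in net protein increase versus time-zero and control plates.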
# MDA-MB-468 [1] = assay: Cytotoxicity against human MDA-MB-468 cells assessed as cell growth at 10^-7 M after 48 hrs by SRB assay; details: MDA-MB-468, 48 h, read-out: Activity
# SR = assay: Cytotoxicity against human SR cells assessed as cell growth at 10^-4 M after 48 hrs by SRB assay; details: read-out: Activity
# HL-60 [2] = assay: Growth inhibition of human HL60 cells after 48 hrs by SRB assay; details: HL-60, 48 h
# How it was run: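 Leukemia suspension lines grown in RPMI 1640 with 5% FBS, seeded at 5000–40,000 cells/well, and preincubated 24 h at 37 °C, 5% CO2. Compound, stocked in DMSO, given either once at 10^-5 M or at five 10-fold dilutions for 48 h. Settled cells fixed with 80% TCA (final 16%), stained with SRB, and read at 515 nm. GI50 calculated against time-zero and control growth.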
# IGROV-1 [3] = assay: Cytotoxicity against human IGROV1 cells assessed as cell growth at 10^-6 M after 48 hrs by SRB assay; details: IGROV-1, 48 h, read-out: Activity; how it was run: as §2
# MDA-MB-468 [4] = assay: Cytotoxicity against human MDA-MB-468 cells assessed as cell growth at 10^-5 M after 48 hrs by SRB assay; details: MDA-MB-468, 48 h, read-out: Activity
# MDA-MB-231 = assay: Cytotoxicity against human MDA-MB-231 cells assessed as cell growth at 10^-8 M after 48 hrs by SRB assay; details: MDA-MB-231, 48 h, read-out: Activity
# HOP-92 = assay: Cytotoxicity against human HOP92 cells assessed as cell growth at 10^-7 M after 48 hrs by SRB assay; details: HOP-92, 48 h, read-out: Activity; how it was run: as §2
# MCF7 = assay: Cytotoxicity against human MCF7 cells assessed as cell growth at 10^-6 M after 48 hrs by SRB assay; details: MCF7, 48 h, read-out: Activity
# SF-268 = assay: Growth inhibition of human SF268 cells after 48 hrs by SRB assay; details: SF-268, 48 h; how it was run: as §3
# NCI-H522 = assay: Cytotoxicity against human NCI-H522 cells assessed as cell growth at 10^-7 M after 48 hrs by SRB assay; details: NCI-H522, 48 h, read-out: Activity
# HOP-62 = assay: Cytotoxicity against human HOP62 cells assessed as cell growth at 10^-4 M after 48 hrs by SRB assay; details: HOP-62, 48 h, read-out: Activity; how it was run: as §2
# HL-60 [5] = assay: Cytotoxicity against human HL60 cells assessed as cell growth at 10^-5 M after 48 hrs by SRB assay; details: HL-60, 48 h, read-out: Activity; how it was run: as §2
# IGROV-1 [6] = assay: Cytotoxicity against human IGROV1 cells assessed as cell growth at 10^-7 M after 48 hrs by SRB assay; details: IGROV-1, 48 h, read-out: Activity
# SNB-19 [7] = assay: Cytotoxicity against human SNB19 cells assessed as cell growth at 10^-5 M after 48 hrs by SRB assay; details: SNB-19, 48 h, read-out: Activity
# SNB-19 [8] = assay: Cytotoxicity against human SNB19 cells assessed as cell growth at 10^-7 M after 48 hrs by SRB assay; details: SNB-19, 48 h, read-out: Activity
# IGROV-1 [9] = assay: Growth inhibition of human IGROV1 cells after 48 hrs by SRB assay; details: IGROV-1, 48 h; for CC50: read-out: LC50 (the source's name); how it was run: as §3
# UACC-257 = assay: Cytotoxicity against human UACC257 cells assessed as cell growth at 10^-6 M after 48 hrs by SRB assay; details: UACC-257, 48 h, read-out: Activity
# BT-549 = assay: Cytotoxicity against human BT549 cells assessed as cell growth at 10^-6 M after 48 hrs by SRB assay; details: BT-549, 48 h, read-out: Activity; how it was run: as §1
# COLO = assay: Cytotoxicity against human COLO […] cells assessed as cell growth at 10^-4 M after 48 hrs by SRB assay; details: read-out: Activity; how it was run: as §1
# MOLT-4 = assay: Cytotoxicity against human MOLT4 cells assessed as cell growth at 10^-4 M after 48 hrs by SRB assay; details: MOLT-4, 48 h, read-out: Activity
# ACHN [10] = assay: Cytotoxicity against human ACHN cells assessed as cell growth at 10^-6 M after 48 hrs by SRB assay; details: read-out: Activity; how it was run: as §1
# ACHN [11] = assay: Cytotoxicity against human ACHN cells assessed as cell growth at 10^-4 M after 48 hrs by SRB assay; details: read-out: Activity; how it was run: as §1
# SK-MEL-28 = assay: Cytotoxicity against human SK-MEL-28 cells assessed as cell growth at 10^-6 M after 48 hrs by SRB assay; details: SK-MEL-28, 48 h, read-out: Activity
# SK-MEL-2 = assay: Cytotoxicity against human SK-MEL-2 cells assessed as cell growth at 10^-7 M after 48 hrs by SRB assay; details: SK-MEL-2, 48 h, read-out: Activity
# HT-29 = assay: Cytotoxicity against human HT-29 cells assessed as cell growth at 10^-8 M after 48 hrs by SRB assay; details: HT-29, 48 h, read-out: Activity; how it was run: as §2
# [12] = Cytotoxicity against human Hs 578T cells assessed as cell growth at 10^-8 M after 48 hrs by SRB assay; details: read-out: Activity; how it was run: as §2
SMILES,growth at 100 µM (CAKI-1) [%],growth at 1 µM (HCT-15) [%],GI50 (SK-OV-3) [µM],TGI (SK-OV-3) [µM],CC50 (SK-OV-3) [µM],growth at 0.1 µM (MDA-MB-468 [1]) [%],growth at 100 µM (SR) [%],GI50 (HL-60 [2]) [µM],LC50 (HL-60 [2]) [µM],TGI (HL-60 [2]) [µM],growth at 1 µM (IGROV-1 [3]) [%],growth at 10 µM (MDA-MB-468 [4]) [%],growth at 0.01 µM (MDA-MB-231) [%],growth at 0.1 µM (HOP-92) [%],growth at 1 µM (MCF7) [%],GI50 (SF-268) [µM],LC50 (SF-268) [µM],TGI (SF-268) [µM],growth at 0.1 µM (NCI-H522) [%],growth at 100 µM (HOP-62) [%],also measured
COc1ccc(-c2nn3cc(-c4ccc(O)cc4O)nc3s2)cc1,-9,93,1.7,3.62,7.72,78,-35,3.86,> 100,37.4,72,9,99,64,70,2.42,> 100,41.1,84,-22,growth at 10 µM (HL-60 [5]): 33%; growth at 0.1 µM (IGROV-1 [6]): 94%; growth at 10 µM (SNB-19 [7]): 22%; growth at 0.1 µM (SNB-19 [8]): 92%; GI50 (IGROV-1 [9]): 2.23 µM; TGI (IGROV-1 [9]): 37.4 µM; CC50 (IGROV-1 [9]): > 100 µM; growth at 1 µM (UACC-257): 83%; growth at 1 µM (BT-549): 73%; growth at 100 µM (COLO): -27%; growth at 100 µM (MOLT-4): -22%; growth at 1 µM (ACHN [10]): 100%; growth at 100 µM (ACHN [11]): 6%; growth at 1 µM (SK-MEL-28): 73%; growth at 0.1 µM (SK-MEL-2): 96%; growth at 0.01 µM (HT-29): 98%; growth at 0.01 µM [12]: 95%
COc1ccc(-c2nn3cc(-c4cccc(N)c4)nc3s2)cc1,-39,86,2.72,10.8,54.9,80,23,1.77,> 100,37.7,72,-2,85,53,65,4.13,> 100,27.2,83,-54,growth at 10 µM (HL-60 [5]): 19%; growth at 0.1 µM (IGROV-1 [6]): 93%; growth at 10 µM (SNB-19 [7]): 54%; growth at 0.1 µM (SNB-19 [8]): 90%; GI50 (IGROV-1 [9]): 2.65 µM; TGI (IGROV-1 [9]): 34.4 µM; CC50 (IGROV-1 [9]): > 100 µM; growth at 1 µM (UACC-257): 107%; growth at 1 µM (BT-549): 87%; growth at 100 µM (COLO): -56%; growth at 100 µM (MOLT-4): 7%; growth at 1 µM (ACHN [10]): 93%; growth at 100 µM (ACHN [11]): -53%; growth at 1 µM (SK-MEL-28): 80%; growth at 0.1 µM (SK-MEL-2): 93%; growth at 0.01 µM (HT-29): 100%; growth at 0.01 µM [12]: 90%
